Measured values taken from ChEMBL document CHEMBL1149538, “A high-throughput assay for O-GlcNAc transferase detects primary sequence preferences in peptide substrates” (Bioorg Med Chem Lett, 2007).
Where a SMILES comes first, the peptide text is derived from it.

B1: UDP-N-acetylglucosamine--peptide N-acetylglucosaminyltransferase 110 kDa subunit (Homo sapiens), O15294 (protein)
chain: MASSVGNVADSTEPTKRMLSFQGLAELAHREYQAGDFEAAERHCMQLWRQEPDNTGVLLLLSSIHFQCRRLDRSAHFSTLAIKQNPLLAEAYSNLGNVYKERGQLQEAIEHYRHALRLKPDFIDGYINLAAALVAAGDMEGAVQAYVSALQYNPDLYCVRSDLGNLLKALGRLEEAKACYLKAIETQPNFAVAWSNLGCVFNAQGEIWLAIHHFEKAVTLDPNFLDAYINLGNVLKEARIFDRAVAAYLRALSLSPNHAVVHGNLACVYYEQGLIDLAIDTYRRAIELQPHFPDAYCNLANALKEKGSVAEAEDCYNTALRLCPTHADSLNNLANIKREQGNIEEAVRLYRKALEVFPEFAAAHSNLASVLQQQGKLQEALMHYKEAIRISPTFADAYSNMGNTLKEMQDVQGALQCYTRAIQINPAFADAHSNLASIHKDSGNIPEAIASYRTALKLKPDFPDAYCNLAHCLQIVCDWTDYDERMKKLVSIVADQLEKNRLPSVHPHHSMLYPLSHGFRKAIAERHGNLCLDKINVLHKPPYEHPKDLKLSDGRLRVGYVSSDFGNHPTSHLMQSIPGMHNPDKFEVFCYALSPDDGTNFRVKVMAEANHFIDLSQIPCNGKAADRIHQDGIHILVNMNGYTKGARNELFALRPAPIQAMWLGYPGTSGALFMDYIITDQETSPAEVAEQYSEKLAYMPHTFFIGDHANMFPHLKKKAVIDFKSNGHIYDNRIVLNGIDLKAFLDSLPDVKIVKMKCPDGGDNADSSNTALNMPVIPMNTIAEAVIEMINRGQIQITINGFSISNGLATTQINNKAATGEEVPRTIIVTTRSQYGLPEDAIVYCNFNQLYKIDPSTLQMWANILKRVPNSVLWLLRFPAVGEPNIQQYAQNMGLPQNRIIFSPVAPKEEHVRRGQLADVCLDTPLCNGHTTGMDVLWAGTPMVTMPGETLASRVAASQLTCLGCLELIAKNRQEYEDIAVKLGTDLEYLKKVRGKVWKQRISSPLFNTKQYTMELERLYLQMWEHYAAGNKPDHMIKPVEVTESA

Experiments:
Conditions in all cases: BL21-DE3
[1] = biological target: T1, UDP-N-acetylglucosamine--peptide N-acetylglucosaminyltransferase 110 kDa subunit (Homo sapiens) (UniProt O15294); assay: Binding affinity to human OGT expressed in Escherichia coli […] cells assessed as alpha-FLAG-HRP activity relative to alpha-A-crystallin peptide by azido-ELISA
T1 sequence (whole entry): B1 chain
Summary of the method: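 Biotinylated peptides are reacted at saturating levels with Ni-column-purified human OGT from E. coli BL21(DE3), plus UDP-GlcNAz 62.5 μM, MgCl2 12.5 μM and β-mercaptoethanol 1 mM, for 4 h at 37 °C. Reactions are stopped with pH 4.5 sodium acetate and captured on NeutrAvidin. Product is tagged with phosphine-FLAG, detected by anti-FLAG-HRP/TMB at A450, normalized to the parent peptide after Ala-peptide background subtraction. Data are from 3 experiments, each in triplicate.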

[2] = substrate: CC[C@H](C)[C@H](NC(=O)[C@H](C)N)C(=O)N1CCC[C@H]1C(=O)N[C@H](C(=O)N[C@@H](CO)C(=O)N[C@@H](CCCNC(=N)N)C(=O)N[C@@H](C)C(=O)N[C@@H](CCC(=O)O)C(=O)N[C@@H](CCCCN)C(=O)O)C(C)C; assay: (§1) Binding affinity to human OGT expressed in Escherichia coli […] cells by azido-ELISA
Summary of the method: (§2)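 Km is derived from the azido-ELISA using Ni-purified human OGT expressed in E. coli BL21(DE3), with UDP-GlcNAz as donor, MgCl2 and β-mercaptoethanol, incubated at 37 °C. Biotinylated peptide product is captured on NeutrAvidin, Staudinger-tagged with phosphine-FLAG (0.2 mM, 2 h, 37 °C), and quantified by anti-FLAG-HRP with TMB at 450 nm.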

[3] = substrate: CC[C@H](C)[C@H](NC(=O)[C@H](C)N)C(=O)N1CCC[C@H]1C(=O)N[C@H](C(=O)N[C@@H](CO)C(=O)N[C@@H](CCCNC(=N)N)C(=O)N1CCC[C@H]1C(=O)N[C@@H](CCC(=O)O)C(=O)N[C@@H](CCCCN)C(=O)O)C(C)C; assay: as §1; summary of the method: as §2
[4] = substrate: CC[C@H](C)[C@H](NC(=O)[C@H](C)N)C(=O)N1CCC[C@H]1C(=O)N[C@H](C(=O)N[C@@H](CO)C(=O)N[C@@H](CCCNC(=N)N)C(=O)N[C@@H](CCC(=O)O)C(=O)N[C@@H](CCC(=O)O)C(=O)N[C@@H](CCCCN)C(=O)O)C(C)C; assay: as §1; summary of the method: as §2

Molecule	Activity [1]	other results
CC(C)[C@H](NC(=O)[C@@H]1CCCN1C(=O)[C@H](CCCNC(=N)N)NC(=O)[C@H](C)N)C(=O)N[C@@H](CO)C(=O)N[C@@H](CCCNC(=N)N)C(=O)N[C@@H](CCC(=O)O)C(=O)N[C@@H](CCC(=O)O)C(=O)N[C@@H](CCCCN)C(=O)O (H-ARPVSREEK-OH)	0	–
CC[C@H](C)[C@H](NC(=O)[C@@H](N)CCC(=O)O)C(=O)N1CCC[C@H]1C(=O)N[C@H](C(=O)N[C@@H](CO)C(=O)N[C@@H](CCCNC(=N)N)C(=O)N[C@@H](CCC(=O)O)C(=O)N[C@@H](CCC(=O)O)C(=O)N[C@@H](CCCCN)C(=O)O)C(C)C (H-EIPVSREEK-OH)	1	–
CC[C@H](C)[C@H](N)C(=O)N[C@H](C(=O)N1CCC[C@H]1C(=O)N[C@H](C(=O)N[C@@H](CO)C(=O)N[C@@H](CCCNC(=N)N)C(=O)N[C@@H](CCC(=O)O)C(=O)N[C@@H](CCC(=O)O)C(=O)N[C@@H](CCCCN)C(=O)O)C(C)C)[C@@H](C)CC (H-IIPVSREEK-OH)	1.6	–
CC[C@H](C)[C@H](NC(=O)[C@@H]1CCCN1)C(=O)N1CCC[C@H]1C(=O)N[C@H](C(=O)N[C@@H](CO)C(=O)N[C@@H](CCCNC(=N)N)C(=O)N[C@@H](CCC(=O)O)C(=O)N[C@@H](CCC(=O)O)C(=O)N[C@@H](CCCCN)C(=O)O)C(C)C (H-PIPVSREEK-OH)	1.8	–
CC[C@H](C)[C@H](NC(=O)[C@@H](N)CCCNC(=N)N)C(=O)N1CCC[C@H]1C(=O)N[C@H](C(=O)N[C@@H](CO)C(=O)N[C@@H](CCCNC(=N)N)C(=O)N[C@@H](CCC(=O)O)C(=O)N[C@@H](CCC(=O)O)C(=O)N[C@@H](CCCCN)C(=O)O)C(C)C (H-RIPVSREEK-OH)	2	–
B1	–	Km [2]: 0.5 µM; Km [3]: 0.8 µM; Km [4]: 8.7 µM
